Assay results as given in ChEMBL document CHEMBL3526048, “In vitro metabolism of rivoglitazone, a novel peroxisome proliferator-activated receptor γ agonist, in rat, monkey, and human liver microsomes and freshly isolated hepatocytes” (Drug Metab Dispos, 2011).

What was measured:
Type in all cases: ADME
[1] = system: Liver microsome; experiment: Drug metabolism in human liver microsomes assessed as formation of 3-(4-((6-methoxy-1-methyl-1H-benzo[d]imidazol-2-yl)methoxy)phenyl)-2-(methylthio)propanamide at 20 uM after 2 hrs by radio-HPLC/LC-MS/MS analysis in presence of NADPH-generating system/SAM
[2] = target: T1, UDP-glucuronosyltransferase 1A8 (Homo sapiens, UniProt Q9HAW9); experiment: Activity of human UGT1A8 expressed in microsomes isolated from baculovirus infected insect cell assessed as enzyme-mediated (2S,3S,4S,5R,6R)-6-((1-carboxy-2-(4-((6-methoxy-1-methyl-1H-benzo[d]imidazol-2-yl)methoxy)phenyl)ethylthio)carbonylamino)-3,4,5-trihydroxytetrahydro-2H-pyran-2-carboxylic acid formation at 20 uM after 4 hrs by radio-HPLC/LC-MS/MS analysis in presence of UDPGA
T1 sequence (Q9HAW9 whole entry): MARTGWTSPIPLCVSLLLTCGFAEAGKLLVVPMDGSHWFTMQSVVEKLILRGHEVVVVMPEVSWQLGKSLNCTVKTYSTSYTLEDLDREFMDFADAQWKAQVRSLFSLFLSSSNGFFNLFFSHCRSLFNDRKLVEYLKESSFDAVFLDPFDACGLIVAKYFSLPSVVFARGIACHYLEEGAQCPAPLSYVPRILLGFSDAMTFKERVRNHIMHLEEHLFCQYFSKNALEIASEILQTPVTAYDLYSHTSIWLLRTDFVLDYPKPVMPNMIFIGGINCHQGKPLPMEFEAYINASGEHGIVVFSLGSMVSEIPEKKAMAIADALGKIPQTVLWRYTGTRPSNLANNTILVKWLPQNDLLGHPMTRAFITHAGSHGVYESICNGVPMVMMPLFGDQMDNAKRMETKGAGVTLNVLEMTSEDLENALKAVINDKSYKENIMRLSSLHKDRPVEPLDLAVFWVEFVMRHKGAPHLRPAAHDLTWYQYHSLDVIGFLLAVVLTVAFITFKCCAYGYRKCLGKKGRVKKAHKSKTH

[3] = target: T2, Cytochrome P450 2C8 (Homo sapiens, UniProt P10632); experiment: Activity of human CYP2C8 expressed in microsomes isolated from baculovirus infected insect cell assessed as enzyme-mediated 3-(4-((6-methoxy-1-methyl-1H-benzo[d]imidazol-2-yl)methoxy)phenyl)-2-(methylthio)propanoic acid formation at 20 uM after 2 hrs by radio-HPLC/LC-MS/MS analysis in presence of NADPH-generating system/SAM and UDPGA/SAM
T2 sequence (P10632 whole entry): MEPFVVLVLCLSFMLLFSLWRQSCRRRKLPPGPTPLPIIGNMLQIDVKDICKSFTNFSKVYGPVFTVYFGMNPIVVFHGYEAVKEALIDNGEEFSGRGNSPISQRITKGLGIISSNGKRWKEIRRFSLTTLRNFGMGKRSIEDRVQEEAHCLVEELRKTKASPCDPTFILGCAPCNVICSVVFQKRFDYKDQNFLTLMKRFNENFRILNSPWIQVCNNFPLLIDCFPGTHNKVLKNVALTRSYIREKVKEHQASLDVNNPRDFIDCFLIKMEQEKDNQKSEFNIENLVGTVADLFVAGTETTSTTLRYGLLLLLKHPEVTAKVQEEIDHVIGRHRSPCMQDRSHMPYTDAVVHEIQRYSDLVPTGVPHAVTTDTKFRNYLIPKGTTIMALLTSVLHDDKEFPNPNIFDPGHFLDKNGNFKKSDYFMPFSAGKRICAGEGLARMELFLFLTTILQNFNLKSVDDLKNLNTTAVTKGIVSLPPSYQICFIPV

[4] = target: T3, Cytochrome P450 1A2 (Homo sapiens, UniProt P05177); experiment: Activity of human CYP1A2 expressed in microsomes isolated from baculovirus infected insect cell assessed as enzyme-mediated 2-((4-((2,4-dioxothiazolidin-5-yl)methyl)phenoxy)methyl)-1-methyl-1H-benzo[d]imidazol-6-yl hydrogen sulfate formation at 20 uM after 2 hrs by radio-HPLC/LC-MS/MS analysis
T3 sequence (P05177 whole entry): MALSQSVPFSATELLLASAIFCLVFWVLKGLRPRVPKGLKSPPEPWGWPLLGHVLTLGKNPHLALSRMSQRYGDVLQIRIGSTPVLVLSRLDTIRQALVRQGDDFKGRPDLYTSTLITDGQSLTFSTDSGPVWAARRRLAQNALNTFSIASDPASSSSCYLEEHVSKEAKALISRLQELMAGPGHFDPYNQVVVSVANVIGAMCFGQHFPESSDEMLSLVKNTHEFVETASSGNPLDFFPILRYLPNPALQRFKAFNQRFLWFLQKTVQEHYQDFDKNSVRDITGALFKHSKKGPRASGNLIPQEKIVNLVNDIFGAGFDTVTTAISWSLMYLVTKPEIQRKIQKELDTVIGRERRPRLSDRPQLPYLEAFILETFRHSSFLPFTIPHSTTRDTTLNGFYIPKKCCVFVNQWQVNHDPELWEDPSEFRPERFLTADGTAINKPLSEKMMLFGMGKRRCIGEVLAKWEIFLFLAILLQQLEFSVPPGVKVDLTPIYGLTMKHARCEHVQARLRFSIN
Outline: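 Baculovirus/insect-cell microsomes expressing single human CYPs, 1 mg/ml protein, with 50 mM potassium phosphate (pH 7.4) or 100 mM Tris-HCl (pH 7.5). NADPH-generating system: 2 mM NADP⁺, 20 mM glucose 6-phosphate, 2 units/ml G6PDH, 10 mM MgCl₂. [¹⁴C]rivoglitazone at 20 μM, 2 h at 37°C with shaking. Control used insect-cell control supersomes. Stopped with acetonitrile; supernatant concentrated under nitrogen; metabolites analysed by radio-HPLC, LC-MS and LC-MS/MS.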

[5] = target: T4, UDP-glucuronosyltransferase 1A3 (Homo sapiens, UniProt P35503); experiment: Activity of human UGT1A3 expressed in microsomes isolated from baculovirus infected insect cell assessed as enzyme-mediated 2-amino-3-((1-carboxy-2-(4-((6-methoxy-1-methyl-1H-benzo[d]imidazol-2-yl)methoxy)phenyl)ethyl)disulfanyl)propanoic acid formation at 20 uM after 4 hrs by radio-HPLC/LC-MS/MS analysis in presence of UDPGA and UDPGA/SAM
T4 sequence (P35503 whole entry): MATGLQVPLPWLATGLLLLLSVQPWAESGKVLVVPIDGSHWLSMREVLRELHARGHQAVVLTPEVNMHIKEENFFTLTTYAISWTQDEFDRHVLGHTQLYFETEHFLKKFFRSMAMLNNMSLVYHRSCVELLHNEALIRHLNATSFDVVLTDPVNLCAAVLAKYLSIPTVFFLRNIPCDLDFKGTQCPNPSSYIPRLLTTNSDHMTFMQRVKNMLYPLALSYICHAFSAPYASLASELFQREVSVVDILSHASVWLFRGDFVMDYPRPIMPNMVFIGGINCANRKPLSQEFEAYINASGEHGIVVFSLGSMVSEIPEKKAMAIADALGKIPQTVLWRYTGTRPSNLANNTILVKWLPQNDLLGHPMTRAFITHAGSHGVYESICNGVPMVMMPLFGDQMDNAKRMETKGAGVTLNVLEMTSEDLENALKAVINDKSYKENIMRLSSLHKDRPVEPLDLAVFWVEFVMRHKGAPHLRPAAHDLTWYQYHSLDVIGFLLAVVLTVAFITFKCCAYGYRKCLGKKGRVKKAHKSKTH
Outline: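 Alamethicin (50 μg/mg protein, 15 min on ice) pretreated expressed human UGT microsomes (1 mg/ml protein) from baculovirus-infected insect cells. Incubation with [¹⁴C]rivoglitazone (20 μM) in 100 mM Tris-HCl (pH 7.5) with 10 mM MgCl₂, started by 5 mM UDPGA, 4 h at 37°C with shaking. UGT insect-cell control supersomes were run alongside. Acetonitrile stop, concentrated supernatant analysed by radio-HPLC, LC-MS and LC-MS/MS.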

- Drug metabolism [1]: metabolite_detected
- Drug metabolism [2]: metabolite_not_detected
- Drug metabolism [3]: metabolite_not_detected
- Drug metabolism [4]: metabolite_not_detected
- Drug metabolism [5]: metabolite_not_detected
SMILES: COc1ccc2nc(COc3ccc(C[14CH]4SC(=O)NC4=O)cc3)n(C)c2c1.Cl (racemic)
